Activity calls are given as the source filed them. The calls are words filed in the database; no cut-off is given here.
Legend:
SK-MEL [1] = assay: Anti-melanoma activity against human SK-MEL cells xenografted in yolk of zebra fish at 10 uM measured after 48 hrs by CM-Dil staining based fluorescence microscopic analysis; type: functional, cell-based
Method in brief: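 SK-MEL-1 cells prelabelled with CM-DiI (2 μM) microinjected into superficial yolk near perivitelline space of 2 dpf zebrafish embryos; treated 48 h at 28.5 °C; CM-DiI fluorescence of tumour mass imaged by fluorescence microscopy in immobilized fish. Sorafenib (0.5 μM) positive control.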

SK-MEL [2] = assay: Induction of apoptosis in human SK-MEL cells assessed as increase in cleaved PARP level at 0.1 to 0.5 uM incubated for 48 hrs by Western blot analysis; type: functional, cell-based; settings: dose 0.1-0.5 µM
Method in brief: (§1)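 SK-MEL-1 cells seeded 3 × 10⁵/well for 24 h, treated 48 h; lysed in RIPA buffer with protease and phosphatase inhibitors 15 min at 4 °C; 20 μg protein by SDS-PAGE, PVDF transfer, PARP immunoblot with ECL detection; β-actin loading control. Sorafenib (10 μM) positive control.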

[3] = Toxicity in zebra fish larvae assessed as curved tail at 100 uM measured at 48 hpf by stereomicroscopic analysis; parameters: species or system Danio rerio; settings: zebrafish, 48 h
Method in brief: (§2)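 Zebrafish larvae at 48 hpf, kept at 28.5 °C in E3 medium, treated with compound; survival and pathological changes (e.g. pericardial edema) checked by stereomicroscope every 12 h.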

SK-MEL [4] = assay: Cytotoxicity against human SK-MEL cells assessed as reduction in cell viability measured after 48 hrs by MTT assay; type: functional, cell-based
Method in brief: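 MTT assay: SK-MEL-1 cells (DMEM, 10% FBS, 37 °C, 5% CO2) seeded 10⁴/well for 24 h, then exposed to a range of concentrations for 48 h; MTT added for 4 h at 37 °C, formazan dissolved in DMSO, absorbance 570 nm. IC50 as mean ± SD, three independent experiments.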

[5] = Toxicity in zebra fish larvae assessed as death at 100 uM measured at 48 hpf by stereomicroscopic analysis; parameters: species or system Danio rerio; settings: zebrafish, 48 h; method in brief: as §2
Danio rerio [6] = species on record: Danio rerio; assay: Antiangiogenic activity in transgenic Tg(fli1:GFP) zebra fish embryo assessed as reduction in angiogenic sprouts at 20 uM measured at 48 hrs postfertilization by fluorescence microscopy; type: functional, organism-based
Method in brief: (§3)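 Tg:Fli1-GFP embryos selected at 12 hpf, 30 per well, 28.5 °C in E3 medium, exposed to compound (20 μM); chorions broken at 24 hpf; at 48 hpf ISVs and angiogenic sprouts counted by fluorescence microscopy. Sorafenib (1 μM) positive control; mean, SD; one-way ANOVA with Tukey post hoc test.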

Danio rerio [7] = species on record: Danio rerio; assay: Antiangiogenic activity in transgenic Tg(fli1:GFP) zebra fish embryo assessed as reduction in intersegmental blood vessels at 20 uM measured at 48 hrs postfertilization by fluorescence microscopy; type: functional, organism-based; method in brief: as §3
[8] = Toxicity in zebra fish larvae assessed as pericardial edema at 100 uM measured at 48 hpf by stereomicroscopic analysis; parameters: species or system Danio rerio; settings: zebrafish, 48 h; method in brief: as §2
[9] = Toxicity in zebra fish larvae at 100 uM measured at 48 hpf by stereomicroscopic analysis; parameters: species or system Danio rerio; settings: zebrafish, 48 h; method in brief: as §2
[10] = target: Vascular endothelial growth factor receptor 2 (Danio rerio) (UniProt Q5GIT4); assay: Inhibition of VEGFR2 mediated angiogenesis in transgenic Tg(flk1:GFP) zebra fish embryo at 20 uM measured at 48 hrs postfertilization by fluorescence microscopy
Sequence of Vascular endothelial growth factor receptor 2 (Danio rerio) (Q5GIT4 whole entry): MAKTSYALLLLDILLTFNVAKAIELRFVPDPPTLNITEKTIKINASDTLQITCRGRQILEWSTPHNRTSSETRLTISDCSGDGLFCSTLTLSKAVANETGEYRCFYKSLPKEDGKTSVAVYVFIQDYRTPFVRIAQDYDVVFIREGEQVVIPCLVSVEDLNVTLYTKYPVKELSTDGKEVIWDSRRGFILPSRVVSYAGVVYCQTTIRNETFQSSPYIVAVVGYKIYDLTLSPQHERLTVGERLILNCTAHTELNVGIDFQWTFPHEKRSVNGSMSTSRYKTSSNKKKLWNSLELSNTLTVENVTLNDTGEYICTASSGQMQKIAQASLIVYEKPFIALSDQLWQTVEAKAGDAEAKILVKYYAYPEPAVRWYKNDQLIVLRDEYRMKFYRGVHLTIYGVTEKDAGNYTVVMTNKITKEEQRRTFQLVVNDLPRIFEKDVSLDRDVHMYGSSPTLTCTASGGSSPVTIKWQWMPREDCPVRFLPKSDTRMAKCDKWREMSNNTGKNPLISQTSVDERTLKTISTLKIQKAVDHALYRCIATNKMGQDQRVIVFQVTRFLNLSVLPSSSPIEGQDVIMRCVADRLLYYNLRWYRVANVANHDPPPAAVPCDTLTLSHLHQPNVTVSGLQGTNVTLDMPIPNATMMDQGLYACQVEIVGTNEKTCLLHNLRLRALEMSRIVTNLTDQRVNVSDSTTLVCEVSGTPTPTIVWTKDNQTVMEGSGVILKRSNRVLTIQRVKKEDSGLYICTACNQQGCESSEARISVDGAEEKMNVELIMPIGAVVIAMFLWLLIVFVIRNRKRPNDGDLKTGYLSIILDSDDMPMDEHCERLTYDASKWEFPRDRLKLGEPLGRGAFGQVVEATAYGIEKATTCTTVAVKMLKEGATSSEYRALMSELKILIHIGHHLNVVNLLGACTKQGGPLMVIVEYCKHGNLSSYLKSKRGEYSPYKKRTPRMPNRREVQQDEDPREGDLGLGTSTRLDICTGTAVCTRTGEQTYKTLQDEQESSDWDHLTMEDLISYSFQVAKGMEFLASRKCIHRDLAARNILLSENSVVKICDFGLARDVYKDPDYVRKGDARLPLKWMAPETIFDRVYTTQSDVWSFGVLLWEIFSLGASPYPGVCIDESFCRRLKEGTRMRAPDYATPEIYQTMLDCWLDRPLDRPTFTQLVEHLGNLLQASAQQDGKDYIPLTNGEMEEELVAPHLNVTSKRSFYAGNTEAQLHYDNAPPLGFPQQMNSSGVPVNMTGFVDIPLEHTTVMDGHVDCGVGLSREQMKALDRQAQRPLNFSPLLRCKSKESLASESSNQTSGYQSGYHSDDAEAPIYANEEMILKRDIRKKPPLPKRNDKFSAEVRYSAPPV
Method in brief: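 Tg:Flk1-GFP (VEGFR2 reporter) embryos treated from 12 hpf at 20 μM, 28.5 °C in E3 medium; chorions removed at 24 hpf; ISV and sprout numbers counted at 48 hpf under fluorescence microscope. Sorafenib (1 μM) positive control; one-way ANOVA, Tukey post hoc test.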

SK-MEL [11] = assay: Induction of apoptosis in human SK-MEL cells assessed as increase in cleaved PARP level at 0.5 to 1 uM incubated for 48 hrs by Western blot analysis; type: functional, cell-based; settings: dose 0.5-1 µM; method in brief: as §1
SK-MEL [12] = assay: Induction of apoptosis in human SK-MEL cells assessed as increase in cleaved PARP level at 0.2 to 0.8 uM incubated for 48 hrs by Western blot analysis; type: functional, cell-based; settings: dose 0.2-0.8 µM; method in brief: as §1
SK-MEL [13] = assay: Induction of apoptosis in human SK-MEL cells assessed as increase in cleaved PARP level at 10 uM incubated for 48 hrs by Western blot analysis; type: functional, cell-based
Method in brief: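 SK-MEL-1 cells (DMEM, 10% FBS, 37 °C, 5% CO2) were seeded at 3 × 10⁵/well for 24 h, then treated for 48 h. They were lysed in RIPA buffer with PMSF, orthovanadate, DTT and phosphatase inhibitor for 15 min at 4 °C, and protein was quantified by BCA. 20 μg was run on SDS-PAGE and blotted to PVDF, with primary antibody overnight at 4 °C and secondary 1 h at room temperature. Detection was by ECL, with β-actin as loading control.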

SK-MEL [14] = assay: Anti-melanoma activity against human SK-MEL cells xenografted in yolk of zebra fish at 0.5 uM measured after 48 hrs by CM-Dil staining based fluorescence microscopic analysis; type: functional, cell-based
Method in brief: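 SK-MEL-1 cells were prestained with CM-DiI (2 μM) and microinjected into the superficial yolk near the perivitelline space of 2 dpf zebrafish. Embryos were kept in E3 medium, treated for 48 h at 28.5 °C, then immobilized. CM-DiI fluorescence was imaged by fluorescence microscopy alongside bright field, and the melanoma area was outlined.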

Row | Structure (SMILES) | Activity [3] | IC50 (SK-MEL [4]) | Activity [5] | Activity (Danio rerio [6]) | Activity (Danio rerio [7]) | Activity [8] | Activity [9] | also measured
1 | C[C@]12CC[C@H](O)C[C@@]1(O)CC[C@@H]1[C@@H]2CC[C@]2(C)[C@@H](c3ccc(=O)oc3)CC[C@]12O [TELOCINOBUFAGIN] | Toxic | 50 nM | Toxic | inactive | inactive | Toxic |  | Activity (SK-MEL [1]): Active; Activity (SK-MEL [2]): Active
2 | C[C@]12CC[C@@H]3[C@H]4CC[C@H](O)C[C@@]4(O)CC[C@H]3[C@]13O[C@@H]3C[C@@H]2c1ccc(=O)oc1 | Toxic | 3600 nM | Toxic | inactive | inactive | Toxic |  | 
3 | C[C@]12CC[C@H]3[C@@H](CC[C@]4(O)C[C@@H](O)CC[C@]34C(=O)O)[C@@]1(O)CC[C@@H]2c1ccc(=O)oc1 |  | 290 nM |  | inactive | inactive |  | Non-Toxic | 
4 | C[C@]12CC[C@@H]3[C@H]4CC[C@H](O)C[C@@]4(O)CC[C@H]3[C@@]1(O)CC[C@@H]2c1ccc(=O)oc1 |  | 280 nM |  |  |  |  |  | 
5 | C[C@]12CC[C@H](O)C[C@@]1(O)CC[C@@H]1[C@@H]2CC[C@]2(C)[C@@H](c3ccc(=O)oc3)[C@@H](O)C[C@]12O |  | 700 nM |  | inactive | inactive |  | Non-Toxic | 
6 | C[C@]12CC[C@H]3[C@@H](CC[C@]4(O)C[C@@H](O)CC[C@]34O)[C@@]1(O)CC[C@@H]2c1ccc(=O)oc1 |  | 910 nM |  | Active | Active |  | Non-Toxic | Activity [10]: inactive; Activity (SK-MEL [11]): inactive
7 | C[C@]12CC[C@H]3[C@@H](CC[C@]4(O)C[C@@H](O)CC[C@]34C=O)[C@@]1(O)CC[C@@H]2c1ccc(=O)oc1 |  | 96 nM |  | Active | Active | Toxic |  | Activity [10]: inactive; Activity (SK-MEL [12]): inactive
8 | CNC(=O)c1cc(Oc2ccc(NC(=O)Nc3ccc(Cl)c(C(F)(F)F)c3)cc2)ccn1 [SORAFENIB] |  | 10000 nM |  |  |  |  |  | Activity (SK-MEL [13]): inactive; Activity (SK-MEL [14]): Active
9 | C[C@]12CC[C@@H]3C4=C(C[C@H]3[C@@]1(O)CC[C@@H]2c1ccc(=O)oc1)C(=O)C=CCC4 | Toxic | 3300 nM | Toxic | inactive | inactive | Toxic |  | 

From ChEMBL document CHEMBL4823259, “Bufadienolides from the Eggs of the Toad Bufo bufo gargarizans and Their Antimelanoma Activities” (J Nat Prod, 2021)
